Source: ChEMBL document CHEMBL1123323, “Isolation, synthesis, and antitumor evaluation of spirohydantoin aziridine, a mutagenic metabolite of spirohydantoin mustard” (J Med Chem, 1986)
“And” between values parts separate entries of the source, which are not always exact repeats. Identical values can stand only once.

Columns and labels:
[1] = test system: P388; experiment: Percent increase in life span of treated (10 mg/kg, qd 1-9 days) mice as compared to the untreated leukemia controls; Expressed as therapeutic response; format: functional, Mus musculus
Method in brief: (§1)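 Female CDF1 mice given 1×10^6 P388 leukemia cells intraperitoneally. Drug in reagent-grade Me₂SO, dosed by average body weight in 0.1 mL. Life-span increase is from median day of death versus untreated leukemic controls. Tumor cell kill and log change (net change in viable tumor stem cells, end versus start of treatment) use a historical doubling time of 0.44 day.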

[2] = test system: P388; experiment: Percent increase in life span of treated (15 mg/kg, day 1 only) mice as compared to the untreated leukemia controls; Expressed as therapeutic response; format: functional, Mus musculus; method in brief: as §1
[3] = test system: P388; experiment: Percent increase in life span of treated (20 mg/kg, qd 1-9 days) mice as compared to the untreated leukemia controls; Expressed as therapeutic response; format: functional, Mus musculus; method in brief: as §1
[4] = test system: P388; experiment: Percent increase in life span of treated (5 mg/kg, day 1 only) mice as compared to the untreated leukemia controls; Expressed as therapeutic response; format: functional, Mus musculus; method in brief: as §1
[5] = test system: P388; experiment: Percent increase in life span of treated (5 mg/kg, qd 1-9 days) mice as compared to the untreated leukemia controls; Expressed as therapeutic response; format: functional, Mus musculus; method in brief: as §1
[6] = test system: P388; experiment: Approximate log change after administration (10 mg/kg, day 1 only) in normal mice; Expressed as therapeutic response; format: functional, Mus musculus; method in brief: as §1
[7] = test system: P388; experiment: Percent of deaths after administration (5 mg/kg, day 1 only) in leukemic mice; format: functional, Mus musculus; method in brief: as §1
[8] = test system: P388; experiment: Percent of deaths after administration (5 mg/kg, qd 1-9 days) in leukemic mice; format: functional, Mus musculus; method in brief: as §1
[9] = test system: P388; experiment: Approximate log change after administration (5 mg/kg, day 1 only) in normal mice; Expressed as therapeutic response; format: functional, Mus musculus; method in brief: as §1
[10] = test system: P388; experiment: (§2) Approximate number of tumor cells alive after administration (10 mg/kg, day 1 only) in normal mice; Expressed as therapeutic response; format: functional, Mus musculus; method in brief: as §1
[11] = test system: P388; experiment: Approximate number of tumor cells alive after administration (5 mg/kg, day 1 only) in normal mice; Expressed as therapeutic response; format: functional, Mus musculus; method in brief: as §1
[12] = test system: P388; experiment: Percent of deaths after administration (10 mg/kg, day 1 only) in normal mice; format: functional, Mus musculus
Method in brief: (§3)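 Non-tumored mice treated concurrently as drug toxicity controls. Drug in reagent-grade Me₂SO, dosed by average body weight in 0.1 mL. Deaths scored.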

[13] = test system: P388; experiment: Percent of deaths after administration (10 mg/kg, qd 1-9 days) in leukemic mice; format: functional, Mus musculus; method in brief: as §1
[14] = test system: P388; experiment: Percent of deaths after administration (15 mg/kg, day 1 only) in leukemic mice; format: functional, Mus musculus; method in brief: as §1
[15] = test system: P388; experiment: Percent of deaths after administration (15 mg/kg, day 1 only) in normal mice; format: functional, Mus musculus; method in brief: as §3
[16] = test system: P388; experiment: Percent of deaths after administration (20 mg/kg, qd 1-9 days) in leukemic mice; format: functional, Mus musculus; method in brief: as §1
[17] = Approximate number of tumor cells alive after administration (10 mg/kg, qd 1-9 days) in normal mice; Expressed as therapeutic response; format: ADME, organism-based; conditions: mouse, in vivo; method in brief: as §1
[18] = Approximate number of tumor cells alive after administration (15 mg/kg, day 1 only) in normal mice; Expressed as therapeutic response; format: ADME, organism-based; conditions: mouse, in vivo; method in brief: as §1
[19] = Approximate number of tumor cells alive after administration (20 mg/kg, qd 1-9 days) in normal mice; Expressed as therapeutic response; format: ADME, organism-based; conditions: mouse, in vivo; method in brief: as §1
[20] = Approximate number of tumor cells alive after administration (5 mg/kg, qd 1-9 days) in normal mice; Expressed as therapeutic response; format: ADME, organism-based; conditions: mouse, in vivo; method in brief: as §1
[21] = as §2; format: ADME, organism-based; conditions: mouse, in vivo; method in brief: as §1
[22] = test system: P388; experiment: Percent increase in life span of treated (10 mg/kg, day 1 only) mice as compared to the untreated leukemia controls; Expressed as therapeutic response; format: functional, Mus musculus; method in brief: as §1
[23] = test system: P388; experiment: Percent increase in life span of treated (20 mg/kg, day 1 only) mice as compared to the untreated leukemia controls; Expressed as therapeutic response; format: functional, Mus musculus; method in brief: as §1
[24] = test system: P388; experiment: Percent increase in life span of treated (30 mg/kg, day 1 only) mice as compared to the untreated leukemia controls; Expressed as therapeutic response; format: functional, Mus musculus; method in brief: as §1
[25] = test system: P388; experiment: Percent increase in life span of treated (60 mg/kg, day 1 only) mice as compared to the untreated leukemia controls; Expressed as therapeutic response; format: functional, Mus musculus; method in brief: as §1
[26] = test system: P388; experiment: Percent of deaths after administration (20 mg/kg, qd 1-9 days) in normal mice; format: functional, Mus musculus; method in brief: as §3
[27] = test system: P388; experiment: Percent of deaths after administration (30 mg/kg, day 1 only) in leukemic mice; format: functional, Mus musculus; method in brief: as §1
[28] = test system: P388; experiment: Percent of deaths after administration (30 mg/kg, day 1 only) in normal mice; format: functional, Mus musculus; method in brief: as §3
[29] = test system: P388; experiment: Percent of deaths after administration (45 mg/kg, day 1 only) in leukemic mice; format: functional, Mus musculus; method in brief: as §1
[30] = test system: P388; experiment: Percent of deaths after administration (60 mg/kg, day 1 only) in leukemic mice; format: functional, Mus musculus; method in brief: as §1
[31] = test system: P388; experiment: Percent of deaths after administration (60 mg/kg, day 1 only) in normal mice; format: functional, Mus musculus; method in brief: as §3
[32] = test system: P388; experiment: Approximate log change after administration (20 mg/kg, day 1 only) in normal mice; Expressed as therapeutic response; format: functional, Mus musculus
Method in brief: (§4)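 Female CDF1 mice were implanted intraperitoneally with 1×10^6 P388 leukemia cells. Drug was prepared in reagent-grade Me₂SO according to average body weight, with each dose in 0.1 mL. Concurrent drug toxicity controls were run. Tumor cell kill was calculated from median day of death using a historical doubling time of 0.44 day. Log change is the net change in viable tumor stem cells from the start to the end of treatment.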

[33] = test system: P388; experiment: Approximate log change after administration (30 mg/kg, day 1 only) in normal mice; Expressed as therapeutic response; format: functional, Mus musculus; method in brief: as §4
[34] = test system: P388; experiment: Approximate number of tumor cells alive after administration (20 mg/kg, day 1 only) in normal mice; Expressed as therapeutic response; format: functional, Mus musculus; method in brief: as §1
[35] = test system: P388; experiment: Approximate number of tumor cells alive after administration (30 mg/kg, day 1 only) in normal mice; Expressed as therapeutic response; format: functional, Mus musculus; method in brief: as §1
[36] = test system: P388; experiment: Percent of deaths after administration (10 mg/kg, day 1 only) in leukemic mice; format: functional, Mus musculus; method in brief: as §1
[37] = test system: P388; experiment: Percent of deaths after administration (20 mg/kg, day 1 only) in leukemic mice; format: functional, Mus musculus
[38] = test system: P388; experiment: Percent of deaths after administration (20 mg/kg, day 1 only) in normal mice; format: functional, Mus musculus; method in brief: as §3
[39] = test system: Salmonella typhimurium; experiment: Mutagenic activity against Salmonella Typhimurium TA1535 (SHM equiv/plate 1 ug); Expressed as difference between the observed number of revertants and the average number of spontaneous revertants (Expt 2); format: functional, Salmonella enterica subsp. enterica serovar Typhimurium
Method in brief: (§5)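 Salmonella typhimurium TA1535 plate incorporation assay without S9 activation. TLC-isolated metabolite and synthetic aziridine dosed as SHM equivalents per plate. Score is revertants minus mean spontaneous revertants, from two separate experiments.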

[40] = test system: Salmonella typhimurium; experiment: Mutagenic activity against Salmonella Typhimurium TA1535 (SHM equiv/plate 10 ug); Expressed as difference between the observed number of revertants and the average number of spontaneous revertants (Expt 1); format: functional, Salmonella enterica subsp. enterica serovar Typhimurium; method in brief: as §5
[41] = test system: Salmonella typhimurium; experiment: Mutagenic activity against Salmonella Typhimurium TA1535 (SHM equiv/plate 10 ug); Expressed as difference between the observed number of revertants and the average number of spontaneous revertants (Expt 2); format: functional, Salmonella enterica subsp. enterica serovar Typhimurium; method in brief: as §5
[42] = test system: Salmonella typhimurium; experiment: Mutagenic activity against Salmonella Typhimurium TA1535 (SHM equiv/plate 100 ug); Expressed as difference between the observed number of revertants and the average number of spontaneous revertants (Expt 2); format: functional, Salmonella enterica subsp. enterica serovar Typhimurium; method in brief: as §5
[43] = Approximate number of tumor cells alive after administration (45 mg/kg, day 1 only) in normal mice; Expressed as therapeutic response; format: ADME, organism-based; conditions: mouse, in vivo; method in brief: as §1
[44] = Approximate number of tumor cells alive after administration (60 mg/kg, day 1 only) in normal mice; Expressed as therapeutic response; format: ADME, organism-based; conditions: mouse, in vivo; method in brief: as §1
[45] = test system: Salmonella typhimurium; experiment: Mutagenic activity against Salmonella Typhimurium TA1535 (SHM equiv/plate 1 ug); Expressed as difference between the observed number of revertants and the average number of spontaneous revertants (Expt 1); format: functional, Salmonella enterica subsp. enterica serovar Typhimurium; method in brief: as §5

O=C1NC2(CCCCC2)C(=O)N1CCN(CCCl)CCCl [SPIROMUSTINE]
ILS [1]: -50%
ILS [2]: 35%
ILS [3]: -60%
ILS [4]: 30%
ILS [5]: -45%
Log change [6]: -2.7
Activity [7]: 10%
Activity [8]: 100%
Log change [9]: -2.1
Activity [10]: 8900
Activity [11]: 43000
Activity [12]: 33%
Activity [13]: 100%
Activity [14]: 40%
Activity [15]: 50%
Activity [16]: 100%
Activity [17]: Toxic
Activity [18]: Toxic
Activity [19]: Toxic
Activity [20]: Toxic
Activity [21]: Toxic

O=C1NC2(CCCCC2)C(=O)N1CCN1CC1
ILS [22]: 0%
ILS [1]: -40%
ILS [23]: 0%
ILS [3]: -25%
ILS [24]: 0%
ILS [5]: -5%
ILS [25]: -30%
Activity [26]: 0%
Activity [27]: 16% and 0%
Activity [28]: 0%
Activity [29]: 33%
Activity [8]: 83%
Activity [30]: 50%
Activity [31]: 0%
Log change [32]: 0
Log change [33]: 0
Activity [10]: 4800000
Activity [34]: 4800000
Activity [35]: 4800000
Activity [36]: 0%
Activity [13]: 0%
Activity [37]: 0%
Activity [38]: 0%
Activity [16]: 83%
Activity [39]: 21
Activity [40]: 227
Activity [41]: 238
Activity [42]: 2000%
Activity [17]: Toxic
Activity [19]: Toxic
Activity [43]: Toxic
Activity [20]: Toxic
Activity [44]: Toxic
Activity [45]: 15
